# The campaign covered roughly 2,500 compounds. About 460 (18%) were called active. Only a sample is shown. Unmarked numbers belong to inactive results.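 The calls were made as follows: active = mean activation above a cutoff of low control average plus 3 SD from the earlier screen (cut at about 12% in these data); inactive = the rest.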
# Experiment: IANBD-channel fluorescence artefacts in buffer – biochemical, artefact control for cardiac RTF calcium sensitizer project, confirmation (AID 504382)
# Conditions: IANBD fluorescence interference counterscreen, EC20 Ca2+, at 7.2 µM, hits give high values, scaled: EC20 calcium 0, EC100 calcium 100
# Procedure, shortened: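 Also added: EC20 calcium, 0.472 mM; dosing: single nominal 7.2 µM compound dose, 0.7% DMSO final; timing: 15 min, 25 °C; detection: fluorescence intensity, excitation 480 nm, emission 540 nm; replicates: each compound tested in triplicate wells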
row,Structure (SMILES),fluorescence artifact activation
1,CC/C(=C/c1sc2ccccc2[n+]1CC)SC,2.16%
2,S=C(Nc1ccc(N2CCOCC2)cc1)Nc1ccc2nc(-c3ccco3)c(-c3ccco3)nc2c1,8.46%
3,O/C=c1\ccc2cccc3nc(C(F)(F)F)nc1c23,1630% (active)
4,Oc1ccc(-c2c(C3=CCCCC3)sc3ccccc23)cc1,28.2% (active)
5,COc1cc(NC(=O)C2CCCCN2)ccc1OCC(C)C (centres undefined),2.06%
6,COc1ccc(C2C(C(=O)c3cccs3)=C(O)C(=O)N2c2nnc(C)s2)cc1OC (centres undefined),0.77%
7,Cc1cccc(NC2=Nc3ccccc3N3C2=Nc2c(c(C)nn2-c2ccccc2)C3c2ccc(O)c(O)c2)c1 (centres undefined),96.4% (active)
8,Nc1c(C(=O)C2CC2)sc2nc(-c3ccccc3)cc(C(F)(F)F)c12,8.48%
9,O=C(c1ccccc1)c1ccc(O)cc1O,24.9% (active)
10,COc1ccccc1C(=O)Nc1ccc(OC(C)C(=O)N2CCOCC2)cc1 (centres undefined),822% (active)
11,O=C(CSCc1ccco1)NC1CCCC1,5.75%
12,CCOC(=O)c1sc2nc(C)nc(SCC(=O)NC3CCS(=O)(=O)C3)c2c1C (centres undefined),8.03%
13,CN(C)c1ccc(/C=C2\CCC/C(=C\c3ccccc3)C2=O)cc1,0.02%
14,COCCn1c(=NC(=O)/C=C/c2ccccc2)sc2cc(NC(C)=O)ccc21,3.82%
15,Cc1cc[n+](-c2[nH]c(=O)sc2/C=N/NC([S-])=Nc2ccccc2)cc1C,0.4%
16,O=C(/C=C/c1nc2ccccc2s1)N1CCCCCC1,7.06%
17,CC(=O)Nc1ccc(S(=O)(=O)NCCC(=O)OCC(=O)c2cc(C)ccc2C)cc1,0.05%
18,O=C(CSc1nc2ncc(Br)cc2[nH]1)c1cccc([N+](=O)[O-])c1,3.54%
19,O=C1c2ccccc2-c2onc3ccc(Oc4ccccc4)c1c23,0.44%
20,N#CC1CC(c2ccc([N+](=O)[O-])cc2)=NN1c1ccc([N+](=O)[O-])cc1 (centres undefined),0.52%
21,CN(CC(=O)NCc1ccco1)S(=O)(=O)c1cccc2cccnc12,6.75%
22,CCn1nnnc1SCC(=O)N1CCCc2ccccc21,0.01%
23,COc1cc(OC)cc(C(=O)N(Cc2ccco2)c2c(N)n(Cc3ccccc3)c(=O)[nH]c2=O)c1,0.01%

row,Structure (SMILES),fluorescence artifact activation
1,COc1ccc(OC)c(S(=O)(=O)N2CCC(C(=O)NCc3ccccn3)CC2)c1,1.09%
2,COc1cc(C(=O)NCc2nnc(SCC(=O)Nc3ccc4c(c3)OCO4)o2)cc(OC)c1OC,35.2% (active)
3,COc1ccc(NC(=O)CCN2CCCC2)c(OC)c1,27.4% (active)
4,CC(C)C(=O)COc1c2occc2cc2ccc(=O)oc12,0.07%
5,Cc1cc(/C=C2\SC(=S)N(Cc3ccco3)C2=O)c(C)n1-c1cccnc1,10.8%
6,CN(N=Nc1ccc([N+](=O)[O-])cc1)c1ccccc1,7.25%
7,CCN(CC)S(=O)(=O)c1ccc2[nH]cc(C(=O)NCCN3CCCCCC3)c(=O)c2c1,14.6% (active)
8,CCN(CC)c1ccc(/C=C2/SC(=O)N(C(C)C)C2=O)o1,8.25%
9,C[n+]1ccc(/C=C/c2c[nH]c3ccccc23)cc1,57.3% (active)
10,Cc1cccc(NC(=O)CSc2nnc(CSc3nc(C)cc(C)n3)n2Cc2ccco2)c1,1.92%
11,Cn1cc(/C=C2\SC(=S)N(NC(=O)c3ccccc3Cl)C2=O)c2ccccc21,6.42%
12,C/C(O)=c1/ccc2cccc3nc(C)nc1c23,13.3% (active)
13,Cc1cc(NC(=O)/C(C#N)=C\c2ccc(-c3ccc(SC(F)F)cc3)o2)n(-c2ccccc2)n1,136% (active)
14,Cn1c(=O)c2c(nc(NCCNC(=O)c3ccco3)n2Cc2ccccc2Cl)n(C)c1=O,0.11%
15,CC(C)(C)C(=O)c1sc2nc(-c3cccs3)cc(C(F)(F)F)c2c1N,0.13%
16,CC(C)c1ccc(/C=C2\Oc3c(ccc(O)c3CN3CCN(C)CC3)C2=O)cc1,-0.06%
17,N#CC1(NC(=O)CN2CCN(S(=O)(=O)c3ccccc3F)CC2)CCCC1,-0.12%
18,O=S(=O)(/N=C(/Nc1nc2ccccc2s1)c1ccccc1)c1ccc(F)cc1,0.13%
19,C[n+]1ccc(/C=C/c2c[nH]c3ccc(F)cc23)cc1,0.16%
20,CCCCNC(=O)COC(=O)c1c2c(nc3ccccc13)/C(=C\c1cccs1)CC2,1.6%
21,CC(C)C12CN(C(=O)c3ccccc3[N+](=O)[O-])CC(C(C)C)(CN(C(=O)c3ccccc3[N+](=O)[O-])C1)C2=O,0.02%
22,Cc1cc(C=C2C(=O)CCCC2=O)c(C)n1-c1ccccc1,0.05%
23,CC1(C)CC(=O)C2=C(C1)OC(N)=C(C#N)C21CCN(Cc2ccccc2)CC1,0.25%

row,Structure (SMILES),fluorescence artifact activation
1,C[C@H]1CCC(=O)N([C@H](CSc2ccc(Br)cc2)Cc2ccccc2)CC1,0.11%
2,Cc1cc(Br)ccc1SCC(=O)OCC(=O)Nc1ccccc1C#N,0.22%
3,O=C1c2ccsc2SCCN1Cc1ccc(F)cc1,7.58%
4,CCOC(=O)c1cc2n(c1N)-c1ccccc1C2=O,19.5% (active)
5,CCN1CC=C2C(C#N)=C(N)C(C#N)(C#N)C(c3cc(Cl)ccc3Cl)C2C1 (centres undefined),95% (active)
6,COc1ccc2[nH]c(C(=O)N3CCC(Cc4ccccc4)CC3)cc2c1,0.13%
7,C=CCOc1ccc(Br)cc1CNCC,6.82%
8,COc1ccc(C2=NS(=O)(=O)N(C)C(C(=O)NC3CCCC3)=C2)cc1,-0.02%
9,O=C(Nc1ccccc1)c1ccc(NCCc2ccccc2)c([N+](=O)[O-])c1,0.33%
10,CCN(CC)c1ccc2cc(C(=O)Nc3ccccn3)c(=O)oc2c1,-0.06%
11,CCOc1cc(C2C3=C(CCCC3=O)N(C)C3=C2C(=O)CCC3)cc(Cl)c1O,-0.02%
12,COc1ccc(C2C(C#N)=C(N)N(c3cccnc3)C3=C2C(=O)CCC3)cc1Cn1cc([N+](=O)[O-])cn1 (centres undefined),4.77%
13,O=C(C1CCN(Cc2ccc(OCc3ccccc3)cc2)CC1)N1CCCC1,0.13%
14,CSc1nnnn1-c1c(C)cc(C)cc1C,0.04%
15,COc1ccc(-n2c(O)c(/C=N/NS(=O)(=O)c3ccc(C)cc3)c3ccccc3c2=O)cc1OC,12.8% (active)
16,CCN(CC)C(=O)C1CCC(CNS(=O)(=O)c2cccc3cccnc23)CC1 (centres undefined),-0.02%
17,COc1ccc(C2C(C(=O)c3cccs3)=C(O)C(=O)N2c2nncs2)cc1 (centres undefined),5.56%
18,CC(=O)C1=C(C)N(Cc2ccccc2)C(=O)N[C@@H]1c1cccc(C(F)(F)F)c1,-0.08%
19,Cc1ccc(C(=O)N2C(=O)C(c3ccccc3)Oc3ccccc32)cc1 (centres undefined),0.42%
20,COc1ccccc1C(=O)Nc1nnn(C)n1,-0.09%
21,CCN=C(NC#N)SCc1c(F)cccc1Cl,0.17%
22,O=C1N(c2ccc(Cl)cc2)C(c2ccccc2)N2CCCN12 (centres undefined),-0.06%
23,COc1ccc(CCNC(=O)c2ccccc2OCc2c(C)noc2C)cc1,-0.02%

row,Structure (SMILES),fluorescence artifact activation
1,COc1cc(C(=O)Nc2ccc(Cl)c(C(F)(F)F)c2)cc(OC)c1OC,0.1%
2,O=C(OCCN1C(=O)c2cccc3c(N4CCOCC4)ccc(c23)C1=O)c1ccccc1Cl,0.47%
3,COc1ccccc1N1C(=O)c2cccc3c(N(C)CCO)ccc(c23)C1=O,0.41%
4,O=C(O)C1CCCCC1C(=O)Nc1ccc(-c2ccccc2)cc1 (centres undefined),0.17%
5,CN(CC(=O)Nc1ccccc1Cl)C(=O)c1cc(=O)[nH]c2ccccc12,17.4% (active)
6,N#Cc1ccccc1NC(=O)CNc1ccc(Cl)c(C(F)(F)F)c1,1.46%
7,COc1cccc(/C(O)=C/c2nc3ccc(C(=O)NCCc4ccc(Cl)cc4)cc3[nH]c2=O)c1,0.43%
8,c1ccc(Nc2nc3ccccc3n3cnnc23)cc1,0.03%
9,CC(C)CCNC(=O)c1ccc2c(SCC(=O)O)c3c(nc2c1)CCC3,12.9% (active)
10,CCNc1cccc2c1C(=O)N(C)C2=O,0.15%
11,CC(C)NC(=S)N/N=C/c1sc(N2CCCCC2)nc1-c1cccs1,0.18%
12,O=C(O)c1ccccc1CSc1nnnn1-c1ccccc1,13.5% (active)
13,COc1ccc(NC(=O)C2CC2)cc1OC1CCCC1,0.04%
14,CC(C)(C)c1ccc(C(=O)Nc2cccc3ncccc23)cc1,0.15%
15,CN1CCN(CCOc2ccc(Cc3ccccc3)cc2)CC1,0.23%
16,CC(C)(C)c1ccc(C(=O)N/C(=C\c2cccs2)C(=O)NCc2ccco2)cc1,0.07%
17,COC(=O)c1cc(-c2cccc(OC)c2)n[nH]1,1.23%
18,CCOc1ccc(-c2nc3scc(-c4cccs4)c3c(=O)[nH]2)cc1,15.2% (active)
19,Cc1sc2nc(COC(=O)c3cccc(S(=O)(=O)N(C)c4ccccc4)c3)[nH]c(=O)c2c1C,0.1%
20,Cc1ccnc(N2C(=O)c3cccc4c([N+](=O)[O-])ccc(c34)C2=O)c1,3.75%
